Assay results from ChEMBL document CHEMBL1165983, “Regio- and stereospecific synthesis of mono-beta-d-glucuronic acid derivatives of combretastatin A-1” (J Nat Prod, 2010).

How the values were obtained:
DU-145 = test: Cytotoxicity against human DU145 cells by SRB assay; format: functional
SK-OV-3 = test: Cytotoxicity against human SKOV3 cells by SRB assay; format: functional
NCI-H460 = test: Cytotoxicity against human NCI-H460 cells by SRB assay; format: functional
[1] = Inhibition of bovine brain tubulin assembly after 20 mins; set-up: species or system Bos taurus
How it was run: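 Bovine brain tubulin (10 µM) was preincubated with varying compound concentrations in glutamate buffer at 30 °C and then cooled to 0 °C. GTP was added, and the mixtures were warmed to 30 °C in a recording spectrophotometer. Assembly was followed turbidimetrically.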

For `COc1ccc(/C=C/c2cc(OC)c(OC)c(OC)c2)c(O[C@@H]2O[C@H](C(=O)O)[C@@H](O)[C@H](O)[C@H]2O)c1O`, the GI50 (DU-145) was > 88 µM, the GI50 (SK-OV-3) was 30 µM and the GI50 (NCI-H460) was 26 µM.

In the case of `COc1ccc(/C=C\c2cc(OC)c(OC)c(OC)c2)c(O[C@@H]2O[C@H](C(=O)O)[C@@H](O)[C@H](O)[C@H]2O)c1O`, the GI50 (DU-145) is reported as 4.4 µM, the GI50 (SK-OV-3) is reported as 2.3 µM and the GI50 (NCI-H460) is reported as 3 µM.

Molecule `COc1ccc(/C=C\c2cc(OC)c(OC)c(OC)c2)c(O)c1O` [COMBRETASTATIN A-1] has an IC50 [1] of 1.1 µM, a GI50 (DU-145) of 0.013 µM and a GI50 (NCI-H460) of 0.046 µM.

With `COc1cc(/C=C/c2ccc(OC)c(O[C@@H]3O[C@H](C(=O)O)[C@@H](O)[C@H](O)[C@H]3O)c2O)cc(OC)c1OC` the GI50 (DU-145) was > 98 µM, the GI50 (SK-OV-3) was > 85 µM and the GI50 (NCI-H460) was 26 µM.

With `COc1cc(/C=C\c2ccc(OC)c(O[C@@H]3O[C@H](C(=O)O)[C@@H](O)[C@H](O)[C@H]3O)c2O)cc(OC)c1OC` the GI50 (DU-145) was 3.3 µM, the GI50 (SK-OV-3) was 2.1 µM and the GI50 (NCI-H460) was 1.8 µM.

In the case of `COc1ccc(/C=C\c2cc(OC)c(OC)c(OC)c2)cc1O` [COMBRETASTATIN A4], the GI50 (DU-145) is reported as 0.001 µM.
